Folding enthalpy and Tm data for 30 sequences are collected here from the array DNA melting data of Ke et al. (doi:10.1101/2024.01.08.574731).

The nature of data set [1]: folding enthalpy; higher = less favourable; fluorescence melt of hairpins on a sequencing array, two-state fit. The note with it: sodium 0.088 M. In outline: (§1)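 In 50 mM Na-HEPES pH 8.0 containing 25 mM NaCl, hairpins from the library on a sequenced MiSeq flow cell were imaged for Cy3 fluorescence at 2.5 °C steps up to 60 °C, with Cy3 and quencher oligos annealed. After normalisation to pre-quench Cy3 and to control constructs, two-state fits with bootstrapping gave melting temperature and folding enthalpy. Four replicates were combined by inverse-variance weighting, and fitted temperatures were shifted up by 9.35 °C to match UV melts.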

A short description of data set [2]: melting temperature; fluorescence melt of hairpins on a sequencing array, two-state fit, raised by 9.35 °C to match UV melts. The note with it: sodium 0.088 M. In outline:
as §1

With GGTTGCGGAAACACAACC (((((.(....).))))), the folding enthalpy in data set [1] was -40 kcal/mol. Also, the Tm in data set [2] turned out to be 48.4 °C.
For GGTTGCGGAAACGCAATC (.(((((....))))).) the same measures were -28.9 kcal/mol and 54.9 °C.
In the case of GGTTGCGGAAACGTAACC ((((.((....)).)))), in data set [1], the folding enthalpy is -47.9 kcal/mol. Besides, the Tm in data set [2] was 54 °C.
For GGTTGGAAACAACC (((((....))))), in data set [1], the folding enthalpy was -29.6 kcal/mol. The Tm in data set [2] was determined as 54.9 °C.
For GGTTGGGGAAACCCAATC (.(((((....))))).), the folding enthalpy in data set [1] is -26.2 kcal/mol. Also, the Tm in data set [2] is 48.7 °C.
The like results for GGTTGGGGAAACCCGACC (((.(((....))).))) were, in that order, -32.4 kcal/mol and 56.7 °C.
Consider GGTTGTGAAAACAACC ((((((....)))))), for which the folding enthalpy in data set [1] was -40.1 kcal/mol. Further, the Tm in data set [2] stood at 61.5 °C.
As to GGTTGTGGAAACATGACC (((..((....))..))), in data set [1], the folding enthalpy was -30.9 kcal/mol. Also, the Tm in data set [2] amounted to 39.2 °C.
For the sequence GGTTTACGAAAGTAGACC (((.(((....))).))), in data set [1], the folding enthalpy was -34.9 kcal/mol. Besides, the Tm in data set [2] came out at 51 °C.
As to GGTTTAGGAAACTAGACC (((.(((....))).))), the folding enthalpy in data set [1] was -30.2 kcal/mol. The Tm in data set [2] was determined as 37.5 °C.
Consider GGTTTATCGAAAGATACC (((..(((....)))))), for which, in data set [1], the folding enthalpy is -12.3 kcal/mol. Besides, the Tm in data set [2] stood at 28 °C.
With GGTTTCCGAAAGGATACC (((.(((....))).))), the folding enthalpy in data set [1] was -36.7 kcal/mol. In addition, the Tm in data set [2] worked out at 50.5 °C.
For GGTTTCGAAAGAACACC ((((((....))).))), the folding enthalpy in data set [1] is -26.8 kcal/mol. The Tm in data set [2] came to 37.6 °C.
Regarding GGTTTCGAAAGAAGACC ((((((....))).))), the folding enthalpy in data set [1] is -19.5 kcal/mol. Besides, the Tm in data set [2] is 36.8 °C.
For GGTTTCGAAAGAATCACC ((((((....)))..))) the same measures were -13 kcal/mol and 26.7 °C.
For GGTTTCGGAAACGAAGCC ((.((((....)))).)), in data set [1], the folding enthalpy was -28.2 kcal/mol. Also, the Tm in data set [2] stood at 51.4 °C.
In the case of GGTTTGACGAAAGTCACC (((..(((....)))))), in data set [1], the folding enthalpy is -10.6 kcal/mol. Also, the Tm in data set [2] came to 30.4 °C.
With GGTTTGCGAAAGCAACC (((.(((....)))))), in data set [1], the folding enthalpy is -17.2 kcal/mol. Also, in data set [2], the Tm is 52.4 °C.
In the case of GGTTTGCGAAAGCAGACC (((.(((....))).))), the folding enthalpy in data set [1] was -34.8 kcal/mol. The Tm in data set [2] was 59.5 °C.
Consider GGTTTGGAAACAAACC ((((((....)))))), for which, in data set [1], the folding enthalpy is -41.6 kcal/mol. Also, the Tm in data set [2] was determined as 56.5 °C.
For GGTTTTCGAAAGAAACC (((.(((....)))))) the same measures were -23.1 kcal/mol and 44.8 °C.
For GGTTTTCGAAAGAAGACC (((.(((....))).))) the same measures were -31.4 kcal/mol and 48.1 °C.
With GGTTTTCGAAAGAATACC (((.(((....))).))), in data set [1], the folding enthalpy was -30.8 kcal/mol. In data set [2], the Tm is 42.3 °C.
For GGTTTTGGAAACAAAACC (((((((....))))))) the same measures were -50.2 kcal/mol and 58.6 °C.
With GGTTTTGGAAACAGAACC ((((.((....)).)))), the folding enthalpy in data set [1] was -36.7 kcal/mol. The Tm in data set [2] is 42.1 °C.
As to GTAAACGAAAGTTCTTAC ((((((....)))..))), the folding enthalpy in data set [1] was -11 kcal/mol. For the same sequence, in data set [2], the Tm was 24.7 °C.
Regarding GTAAACGAAAGTTGTAC ((((((....))).))), in data set [1], the folding enthalpy is -13.7 kcal/mol. For the same sequence, the Tm in data set [2] came out at 31.2 °C.
Consider GTAAACGAAAGTTGTTAC ((((((....)))..))), for which, in data set [1], the folding enthalpy was -10.1 kcal/mol. Further, the Tm in data set [2] is 23.7 °C.
Regarding GTAAACGAAAGTTTATAC ((((((....)))..))), the folding enthalpy in data set [1] is -13.4 kcal/mol. Further, the Tm in data set [2] worked out at 37.1 °C.
For GTAAACGGAAACGTTTAC (((((((....))))))) the same measures were -47.3 kcal/mol and 57.8 °C.
